# This is a sample that favours compounds with a hit; in the whole collection about 4% have one here.
# Hsp70 activator: switches on Hsp70 transcription; HeLa Hsp70 promoter luciferase reporter, luminescence; scaled: vehicle 0, proteasome-inhibitor control 100%; activation, % at 10 µM; 200,000 tested, 0.04% active; AID 1203;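 active = activation above the mean across all tested compounds plus 3 SD, cutoff set per campaign, cut at about 5.5% in these data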;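 also: 100% = MG132 at 30 µM as the positive control and 0% = DMSO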
# Mdm2 ligase inh: inhibitors of human Mdm2 E3 ubiquitin ligase; 210,000 tested, 0.11% active; cell-based MDM2 ubiquitination luciferase reporter, 2 h; 0 = plate control, 100 = twice control, blank-subtracted; Q00987; signal enhancement, % at 5 µM; AID 1230;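 active = signal enhancement of 30% or more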;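 also: luminescence tracks abundance of the self-degrading MDM2-luciferase fusion protein; higher signal means inhibition of MDM2 E3 ligase activity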
#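 System: stable MDM2–luciferase fusion reporter cells / Input: 2000 cells seeded into each well / Schedule: 4 h settle plus 2 h compound, 37 °C / Compound: single-point 5 µM / Buffer or medium: cells held in DMEM / Benchmarks: control and blank well means / Evaluation: percent signal gain over controls, blank-subtracted / Measured by: luciferase luminescence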
# CHOP inhibitor: blocks CHOP induction under ER stress | CHO-K1 CHOP-promoter luciferase, tunicamycin-induced, 15-18 h | inhibition, % at 10 µM | 220,000 tested, 3.8% active | AID 2732;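 active = compounds that reduced the stress-induced luciferase reporter signal by more than about 70% of percent inhibition, limit read from the data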;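 also: 0% = tunicamycin plus vehicle and 100% = wells without tunicamycin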
# S1P3 antag: S1P3 (human) receptor antagonism; CHO S1P3 NFAT-BLA reporter, FRET fluorescence, antagonist mode; inhibition, % at 4.98 µM; 170,000 tested, 0.27% active; AID 485;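 active = inhibition above the plate cutoff, the mean inhibition of test wells on that plate plus 3 SD, cut at about 28% in these data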;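 also: cells challenged with S1P at its EC80 of 0.8 µM; blue over green emission ratio from cleaved BLA substrate after 4 h stimulation; 0% = S1P-stimulated wells and 100% = unstimulated DMSO-only wells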
# Target sequence (Q99500 whole entry, looked up): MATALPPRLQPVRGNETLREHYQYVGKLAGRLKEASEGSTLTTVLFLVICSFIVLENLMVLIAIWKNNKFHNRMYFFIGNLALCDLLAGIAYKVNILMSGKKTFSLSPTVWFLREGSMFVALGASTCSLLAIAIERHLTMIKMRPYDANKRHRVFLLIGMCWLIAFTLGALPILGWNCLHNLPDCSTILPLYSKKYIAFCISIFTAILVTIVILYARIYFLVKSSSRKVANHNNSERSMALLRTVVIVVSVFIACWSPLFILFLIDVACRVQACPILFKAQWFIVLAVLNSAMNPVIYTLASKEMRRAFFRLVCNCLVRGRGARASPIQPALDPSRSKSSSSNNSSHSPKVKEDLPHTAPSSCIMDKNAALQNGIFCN
# Starred values were filed as active, the others as inactive; / = no result shown.
SMILES,Hsp70 activator,Mdm2 ligase inh,CHOP inhibitor,S1P3 antag
O=C(COc1ccc(Cl)cc1)Nc1ccc(N2CCN(C(=O)c3ccco3)CC2)cc1,-0.5,-20.0,73.6*,/
C/C(=N\NC(=O)c1ccc([N+](=O)[O-])cc1Cl)c1ccccc1,0.1,13.2,83.3*,-3.8
CC(C)C(=O)Nc1cc(=O)[nH]c2ncnn12,0.1,-13.2,9.9,-33.0
O=C(CNC(=O)c1ccco1)OCc1cccc(Cl)c1,-0.5,0.1,74.5*,-26.6
Cc1ccc(Nc2cc(C)c3ccc(O)cc3n2)cc1C,/,-20.3,78.8*,2.1
COc1ccc(NC(=O)Cn2cnc3c(cnn3-c3ccc(C)c(C)c3)c2=O)c(OC)c1,-0.1,10.7,81.6*,-0.2
Fc1cccc(Cl)c1CSc1nnc(CNc2ccccc2)o1,0.0,1.4,35.6,-7.7
CCOC(=O)CN(C(=O)c1ccccc1)c1ccccc1C,-0.3,2.6,6.3,-6.7
O=C(CCNc1ccc(Br)cc1)c1cccc([N+](=O)[O-])c1,0.0,9.0,-27.8,7.5
C/C(=N\NC(=O)COc1ccc(C(C)(C)C)cc1)c1ccc2c(c1)OCCO2,-0.4,-13.9,51.7,-3.1
COc1ccc(-c2onc(C)c2-c2ccc(C(=O)OC(C)C)o2)c(O)c1,-0.3,-17.9,81.8*,5.6
CC(CCc1ccccc1)NC(=O)c1ccc(NC(=O)c2ccccc2)cc1 (stereo unspecified),-0.2,-5.5,84.8*,-8.0
Cc1cc(C(=O)NC(=S)Nc2cccc(NC(=O)C(C)C)c2)ccc1[N+](=O)[O-],-0.3,1.1,80.6*,6.0
CN1C(=O)c2cccc(NC(=O)CCc3ccccc3)c2C1=O,-0.1,-12.0,-3.8,92.4*
Cc1ccc2nc(NC(=O)c3cccs3)sc2c1,-0.1,-12.3,66.3,/
COc1cccc(CN2CCNC(=O)C2CC(=O)N2CCCCO2)c1OC (stereo unspecified),-0.3,5.8,-26.5,-2.2
CN(C)CCCN1CC(C(=O)O)CC1=O (stereo unspecified),-0.1,-10.3,76.5*,/
CCOc1ccc(/C=C2/SC(=S)N(n3c(C)ccc3C)C2=O)cc1,-0.6,-21.5,20.8,/
Cn1c(C(=O)N2CCN(c3cccc(C(F)(F)F)c3)CC2)cc2sccc21,0.1,9.9,72.4*,-17.3
CC(C)OC(=O)c1cccnc1N1CCN(c2ccc(F)cc2)CC1,-0.2,-5.7,78.1*,/
O=C(NC1CCCCC1)C(c1ccc(F)cc1)N(Cc1ccco1)C(=O)Cn1nnc2ccccc21 (stereo unspecified),0.3,-10.7,74.0*,14.2
Cc1ccc(C(=O)NNC(=O)CSc2n[nH]c(-c3cccnc3)n2)cc1,-0.1,-4.4,17.2,4.4
Cc1cc(C(C)(C)C)cc(S(=O)(=O)Nc2ccc(O)c(C(=O)O)c2)c1C,0.3,-4.6,20.6,/
O=C(c1ccncc1)N1CCN(c2cccc(C(F)(F)F)c2)CC1,-0.2,-1.8,28.2,/
CSc1cc(-c2ccccc2)n(Cc2c(Cl)cccc2Cl)c(=O)c1C#N,-0.5,-8.1,/,/
SMILES,Hsp70 activator,Mdm2 ligase inh,CHOP inhibitor,S1P3 antag
CCOC(=O)C(=CNc1cc(C)nn1-c1ccc(C)cc1)C(=O)OCC,-0.1,-1.9,42.2,/
CC(=O)c1ccc(NC(=O)CN2C(=O)/C(=C/C=C/c3ccccc3)SC2=S)cc1,0.0,13.0,73.7*,-0.3
NC(=O)c1cn(-c2ccccc2)nc1-c1cc2ccccc2oc1=O,0.0,-2.2,3.7,/
CCOC(=O)C1(C(C)(C)CC)CC(CSc2nc3ccccc3[nH]2)OC1=O (stereo unspecified),-0.3,-3.4,75.4*,/
Cc1ccc(-c2ccccc2)n1-c1ccc(C(=O)O)cc1,-0.1,-5.9,17.1,-13.5
Cc1ccc(CN2CCN(/N=C/c3ccc(C)s3)CC2)cc1,-0.2,-3.9,58.5,-9.3
COC(=O)Nc1ccc(S(=O)(=O)Nc2ccc(O)cc2)cc1,-0.5,-5.2,77.6*,/
O=C(Nc1ccc(Cl)cc1C(=O)NCC1CCCO1)c1ccc(Cl)cc1Cl (stereo unspecified),-0.4,-15.8,24.4,-1.6
Cc1cc(OCc2nnc(SCC(=O)OC3CCCCC3)o2)ccc1Cl,0.0,-6.4,36.8,4.2
COc1cnn(C(C)(C)C)c(=O)c1Cl,-0.2,-18.4,20.9,/
O=C(N/N=C/c1cccc([N+](=O)[O-])c1)c1cc(-c2ccc3c4c(cccc24)CC3)n[nH]1,0.1,-6.9,-1.1,2.6
COc1ccc(CNC(=O)c2c(C)oc3c2C(=O)c2ccccc2C3=O)cc1,0.0,/,-21.0,-28.4
CCN(CCCNC(=O)C1CCC(=O)N1C(C)C)c1cccc(C)c1 (stereo unspecified),-0.2,-15.6,-21.6,/
Cc1ccc(C2c3c(oc4ccccc4c3=O)C(=O)N2c2nnc(C(C)C)s2)o1 (stereo unspecified),-0.2,-23.2,85.3*,11.9
COc1ccc(-c2c(C(F)(F)F)oc3cc(OCC(=O)Nc4ccccc4C(F)(F)F)ccc3c2=O)cc1OC,-0.4,-0.9,91.2*,2.7
CC(C)COc1nc2ccccc2c(=O)n1OCC(=O)O,-0.3,-16.9,15.3,/
Cc1ccc(SCc2cc(=O)[nH]c(Nc3nc(C)c4ccc(C)cc4n3)n2)cc1,0.4,-0.5,16.6,-6.4
CCNC(=O)[C@H]1O[C@@H](n2cnc3c(N)nc(NCCc4ccc(CCC(=O)O)cc4)nc32)C(O)[C@H]1O (stereo partly specified),/,/,-15.6,/
O=C(NCc1ccco1)c1ccc(Cn2c(=O)c3sccc3n(Cc3cccc(F)c3)c2=O)cc1,-0.4,14.6,72.2*,/
Fc1ccc(CSc2nc3ncc(Br)cc3[nH]2)cc1,-0.1,-9.6,74.0*,/
COC(=O)C1=C(N)Oc2cc(C)n(CC3CCCO3)c(=O)c2C1c1ccc(Cl)c(Cl)c1 (stereo unspecified),1.1,-17.2,85.2*,/
c1ccc(Cn2nnc3c(NCCN4CCOCC4)ncnc32)cc1,-0.3,-9.3,11.7,1.7
O=C(CCCN1C(=O)/C(=C/c2ccco2)SC1=S)Nc1ccccc1C(=O)O,/,-17.8,14.2,-17.0
Cc1c(C(=O)Nc2nnc(SCc3ccccc3Cl)s2)cccc1[N+](=O)[O-],-0.3,0.5,78.3*,2.8
CON/C=C(\C=Nc1ccccc1)c1ncc(C(F)(F)F)cc1Cl,-0.3,-10.8,89.4*,/
SMILES,Hsp70 activator,Mdm2 ligase inh,CHOP inhibitor,S1P3 antag
CC(C)OC(=O)c1cc(C(=O)c2cc(Br)ccc2O)coc1=N,0.2,-13.8,18.7,-10.4
CCOC(=O)c1sc2nc(NC(=O)C3CC3)sc2c1C,0.4,-3.4,98.7*,-11.2
CCCCCCc1cc2cc(-c3nnc(-c4ccccc4O)o3)c(=O)oc2cc1O,-0.2,-24.8,-11.1,/
COc1ccc([N+](=O)[O-])cc1NC(=O)C(C)c1ccccc1 (stereo unspecified),-0.4,4.2,58.0,4.4
Oc1cc(-c2ccccc2)c2ccccc2c1,-0.2,1.3,100.6*,-11.3
O=C(Nc1ccccc1N1CCCC1)c1cccnc1,-0.2,-2.5,-32.7,9.7

# Screens as filed in PubChem.
